From ChEMBL document CHEMBL4017515 (J Med Chem, 2017)

Experiments:
[1] = Aqueous solubility of compound; assay type: physicochemical
[2] = test system: Staphylococcus aureus; test: Growth inhibition of Staphylococcus aureus USA300 LAC at 0.2 mM measured after overnight incubation; conditions: 200 µM
[3] = Cmax in Sprague-Dawley rat at 5 mg/kg, iv after 24 hrs by LC/MS/MS analysis; assay type: ADME, organism-based; set-up: dose 5 mg/kg, route intravenous; conditions: in vivo
Summary of the method: (§1)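 Male SD rats (230-260 g), six in total; compound in 10% castor oil/water given once IV at 5 mg/kg or PO at 10 mg/kg. Blood sampled at various time points over 24 h, and drug concentration measured by LC-MS/MS.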

[4] = Tmax in Sprague-Dawley rat at 10 mg/kg, po after 24 hrs by LC/MS/MS analysis; assay type: ADME, organism-based; conditions: in vivo
Summary of the method: (§2)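 Male SD rats (230-260 g), six in total across routes. Compound dissolved in 10% castor oil/water, given orally at 10 mg/kg, with an IV arm at 5 mg/kg for comparison. Blood sampled at various time points over 24 h. Blood concentrations measured by LC-MS/MS.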

[5] = AUC (0 to t) in Sprague-Dawley rat at 10 mg/kg, po after 24 hrs by LC/MS/MS analysis; assay type: ADME, organism-based; set-up: dose 10 mg/kg, time < 24 hr, route oral; conditions: in vivo; summary of the method: as §1
[6] = Cmax in Sprague-Dawley rat at 10 mg/kg, po after 24 hrs by LC/MS/MS analysis; assay type: ADME, organism-based; set-up: dose 10 mg/kg, route oral; conditions: in vivo; summary of the method: as §1
[7] = test system: Staphylococcus aureus; test: Growth inhibition of Staphylococcus aureus Newman at 0.2 mM measured after overnight incubation; conditions: 200 µM
[8] = test system: Staphylococcus aureus; test: Growth inhibition of Staphylococcus aureus USA400 MW2 at 0.2 mM measured after overnight incubation; conditions: 200 µM
[9] = Oral bioavailability in Sprague-Dawley rat at 10 mg/kg after 24 hrs by LC/MS/MS analysis; assay type: ADME, organism-based; conditions: in vivo; summary of the method: as §2
[10] = AUC (0 to infinity) in Sprague-Dawley rat at 5 mg/kg, iv after 24 hrs by LC/MS/MS analysis; assay type: ADME, organism-based; set-up: dose 5 mg/kg, time infinity, route intravenous; conditions: in vivo; summary of the method: as §1
[11] = Mean residence time (0 to t) in Sprague-Dawley rat at 5 mg/kg, iv after 24 hrs by LC/MS/MS analysis; assay type: ADME, organism-based; conditions: in vivo; summary of the method: as §1
[12] = test system: Staphylococcus aureus; test: Growth inhibition of Staphylococcus aureus Mu50 at 0.2 mM measured after overnight incubation; conditions: 200 µM
[13] = Mean residence time (0 to infinity) in Sprague-Dawley rat at 5 mg/kg, iv after 24 hrs by LC/MS/MS analysis; assay type: ADME, organism-based; conditions: in vivo; summary of the method: as §1
[14] = Mean residence time (0 to t) in Sprague-Dawley rat at 10 mg/kg, po after 24 hrs by LC/MS/MS analysis; assay type: ADME, organism-based; conditions: in vivo; summary of the method: as §1
[15] = AUC (0 to t) in Sprague-Dawley rat at 5 mg/kg, iv after 24 hrs by LC/MS/MS analysis; assay type: ADME, organism-based; set-up: dose 5 mg/kg, time < 24 hr, route intravenous; conditions: in vivo; summary of the method: as §1
[16] = Half life in Sprague-Dawley rat at 5 mg/kg, iv after 24 hrs by LC/MS/MS analysis; assay type: ADME, organism-based; conditions: in vivo; summary of the method: as §1
[17] = AUC (0 to infinity) in Sprague-Dawley rat at 10 mg/kg, po after 24 hrs by LC/MS/MS analysis; assay type: ADME, organism-based; set-up: dose 10 mg/kg, time infinity, route oral; conditions: in vivo; summary of the method: as §1
[18] = Tmax in Sprague-Dawley rat at 5 mg/kg, iv after 24 hrs by LC/MS/MS analysis; assay type: ADME, organism-based; conditions: in vivo
Summary of the method: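 Male SD rats (230-260 g), six in total across routes. Single intravenous dose of 5 mg/kg in 10% castor oil/water. Blood sampled at various time points over 24 h. Compound concentration in blood quantified by LC-MS/MS.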

[19] = Mean residence time (0 to infinity) in Sprague-Dawley rat at 10 mg/kg, po after 24 hrs by LC/MS/MS analysis; assay type: ADME, organism-based; conditions: in vivo; summary of the method: as §1
[20] = Half life in Sprague-Dawley rat at 10 mg/kg, po after 24 hrs by LC/MS/MS analysis; assay type: ADME, organism-based; conditions: in vivo; summary of the method: as §1
[21] = test system: Staphylococcus aureus subsp. aureus MW2; test: Inhibition of CrtN in Staphylococcus aureus USA400 MW2 assessed as bacterial death by measuring survival rate measured after 6 hrs by serial dilution method (reference value: 20.67%)
Summary of the method: (§3)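 Overnight cultures in PBS (1×10^7 CFU/mL) mixed 1:9 with healthy-volunteer human whole blood (1×10^6 CFU/mL final). Held 6 h at 37 °C; surviving CFU counted by serial dilution plating on TSA/TSB.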

[22] = test system: Staphylococcus aureus LAC; test: Inhibition of CrtN in Staphylococcus aureus USA300 LAC assessed as bacterial death by measuring survival rate measured after 6 hrs by serial dilution method (reference value: 12%); summary of the method: as §3
[23] = test system: Staphylococcus aureus LAC; test: Inhibition of CrtN in Staphylococcus aureus USA300 LAC assessed as H2O2-induced bacterial death by measuring fold reduction in survival rate at 1 uM preincubated for 24 hrs followed by H2O2 addition measured after 30 mins by serial dilution method
Summary of the method: (§4)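 Strain grown in TSB at 37 °C for 24 h with or without 1 μM compound, or with NAC. Cells washed in PBS and set at 4×10^6 CFU per 250 μL. H2O2 added to 1.5% final, then incubated 30 min at 37 °C with shaking at 250 rpm. Reaction quenched with 1000 U/mL catalase; survivors counted by serial dilution CFU on TSA/TSB.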

[24] = test system: Staphylococcus aureus subsp. aureus MW2; test: Inhibition of CrtN in Staphylococcus aureus USA400 MW2 assessed as H2O2-induced bacterial death by measuring fold reduction in survival rate at 1 uM preincubated for 24 hrs followed by H2O2 addition measured after 30 mins by serial dilution method; summary of the method: as §4
[25] = test system: Staphylococcus aureus LAC; test: Inhibition of CrtN in Staphylococcus aureus USA300 LAC assessed as H2O2-induced bacterial death by measuring survival rate at 1 uM preincubated for 24 hrs followed by H2O2 addition measured after 30 mins by serial dilution method (reference value: 24%)
[26] = test system: Staphylococcus aureus subsp. aureus MW2; test: Inhibition of CrtN in Staphylococcus aureus USA400 MW2 assessed as H2O2-induced bacterial death by measuring survival rate at 1 uM preincubated for 24 hrs followed by H2O2 addition measured after 30 mins by serial dilution method (reference value: 26.3%)

Structure (SMILES) | solubility [1] | also measured
CN(C/C=C/c1ccc(C(F)(F)F)cc1F)Cc1ccc2c(c1)OCCC2.Cl | 15200 µg/mL | –
CN(C/C=C/C=C/c1ccc(-c2ccccc2)cc1)Cc1ccc2c(c1)OCCC2.O=C(O)/C=C\C(=O)O | 1300 µg/mL | –
CN(C/C=C/c1ccc(-c2ccccc2)cc1)Cc1ccc2c(c1)CCO2.Cl | 4400 µg/mL | growth inhibition (GI) [2]: Non-Toxic; Cmax [3]: 2040 ng/mL; Tmax [4]: 2 h; AUC(0-t) at 24 h [5]: 156 ng·h/mL; Cmax [6]: 41.8 ng/mL; growth inhibition (GI) [7]: Non-Toxic; growth inhibition (GI) [8]: Non-Toxic; bioavailability [9]: 6.5%; AUC(0-inf) [10]: 1360 ng·h/mL; MRT last at 24 h [11]: 0.9 h; growth inhibition (GI) [12]: Non-Toxic; MRT inf [13]: 1.13 h; MRT last at 24 h [14]: 2.61 h; AUC(0-t) at 24 h [15]: 1330 ng·h/mL; half-life [16]: 2.27 h; AUC(0-inf) [17]: 177 ng·h/mL; Tmax [18]: 4.98 min; MRT inf [19]: 3.28 h; half-life [20]: 1.7 h
CN(C/C=C/c1ccc(-c2ccccc2)cc1)Cc1ccc2c(c1)CCO2.O=P(O)(O)O | 16200 µg/mL | –
CN(C/C=C/c1ccc(C(F)(F)F)cc1)Cc1ccc2c(c1)OCCC2.Cl | 13200 µg/mL | –
CN(C/C=C/c1ccc(-c2ccccc2)cc1)Cc1ccc2c(c1)CCO2.O=C(O)CCC(=O)O | 3300 µg/mL | –
CN(C/C=C/C=C/c1ccc(-c2ccccc2)cc1)Cc1ccc2c(c1)OCCC2.O=P(O)(O)O | 12900 µg/mL | –
CN(C/C=C/C=C/c1ccc(-c2ccccc2)cc1)Cc1ccc2c(c1)OCCC2.O=C(O)CCC(=O)O | 2300 µg/mL | –
COc1ccc(/C=C/CN(C)Cc2ccc3c(c2)CCCC3)cc1.Cl | 900 µg/mL | –
Br.CN(C/C=C/c1ccc(-c2ccccc2)cc1)Cc1ccc2c(c1)CCO2 | 2200 µg/mL | –
CN(C/C=C/c1ccc(C(F)(F)F)cc1F)Cc1ccc2c(c1)CCO2.Cl | 16300 µg/mL | –
CN(C/C=C/C=C/c1ccc(-c2ccccc2)cc1)Cc1ccc2c(c1)OCCC2.O=C(O)CC(O)(CC(=O)O)C(=O)O | 1600 µg/mL | –
CCOc1ccc(/C=C/CN(C)Cc2ccc3c(c2)OCCC3)cc1.Cl | 10200 µg/mL | –
CN(C/C=C/C=C/c1ccc(-c2ccccc2)cc1)Cc1ccc2c(c1)OCCC2 | – | Survival [21]: 0.53%; Survival [22]: 0.23%; fold change (FC) [23]: 10; fold change (FC) [24]: 10
CN(C/C=C/c1ccc(C(F)(F)F)cc1)Cc1ccc2c(c1)CCO2.Cl | 14600 µg/mL | –
CN(C/C=C/C=C/c1ccc(-c2ccccc2)cc1)Cc1ccc2c(c1)OCCC2.O=S(=O)(O)O | 1100 µg/mL | –
CN(C/C=C/c1ccc(C(F)F)cc1)Cc1ccc2c(c1)OCCC2.Cl | 16300 µg/mL | –
CN(C/C=C/C=C/c1ccc(-c2ccccc2)cc1)Cc1ccc2c(c1)OCCC2.Cl | 3800 µg/mL | growth inhibition (GI) [2]: Non-Toxic; growth inhibition (GI) [7]: Non-Toxic; growth inhibition (GI) [8]: Non-Toxic; growth inhibition (GI) [12]: Non-Toxic
CC(O)C(=O)O.CN(C/C=C/C=C/c1ccc(-c2ccccc2)cc1)Cc1ccc2c(c1)OCCC2 | 6500 µg/mL | –
CN(C/C=C/c1ccc(Cl)cc1)Cc1ccc2c(c1)OCCC2.Cl | 11500 µg/mL | –
CC(=O)O.CN(C/C=C/c1ccc(-c2ccccc2)cc1)Cc1ccc2c(c1)CCO2 | 4700 µg/mL | –

Structure (SMILES) | solubility [1] | also measured
CN(C/C=C/c1ccc(Cl)cc1)Cc1ccc2c(c1)CCCC2.Cl | 1900 µg/mL | –
CN(C/C=C/c1ccc(-c2ccccc2)cc1)Cc1ccc2c(c1)CCO2.O=C(O)C(O)C(O)C(=O)O | 5700 µg/mL | –
CC(=O)O.CN(C/C=C/C=C/c1ccc(-c2ccccc2)cc1)Cc1ccc2c(c1)OCCC2 | 4100 µg/mL | –
CN(C/C=C/c1ccc(-c2ccccc2)cc1)Cc1ccc2c(c1)CCO2.O=C(O)CC(O)(CC(=O)O)C(=O)O | 2300 µg/mL | –
CC(O)C(=O)O.CN(C/C=C/c1ccc(-c2ccccc2)cc1)Cc1ccc2c(c1)CCO2 | 6200 µg/mL | –
CN(C/C=C/C=C/c1ccc(-c2ccccc2)cc1)Cc1ccc2c(c1)OCCC2.O=C(O)C(F)(F)F | 1700 µg/mL | –
CN(C/C=C/c1ccc(-c2ccccc2)cc1)Cc1ccc2c(c1)CCO2.O=S(=O)(O)O | 1800 µg/mL | –
COc1ccc(/C=C/CN(C)Cc2ccc3c(c2)CCCCC3)cc1.Cl | 1400 to 4100 µg/mL | –
CN(C/C=C/c1ccc(Br)cc1)Cc1ccc2c(c1)CCCC2.Cl | 2000 µg/mL | –
CN(C/C=C/c1ccc(-c2ccccc2)cc1)Cc1ccc2c(c1)CCO2 | – | Survival [21]: 0.2%; Survival [22]: 0.12%; fold change (FC) [23]: 10; fold change (FC) [24]: 10
CN(C/C=C/C=C/c1ccc(-c2ccccc2)cc1)Cc1ccc2c(c1)OCCC2.O=C(O)C(O)C(O)C(=O)O | 4600 µg/mL | –
Br.CN(C/C=C/C=C/c1ccc(-c2ccccc2)cc1)Cc1ccc2c(c1)OCCC2 | 2800 µg/mL | –
CC(=O)N[C@@H](CS)C(=O)O | – | Survival [25]: 54.7%; Survival [26]: 57%
CN(C/C=C/c1ccc(-c2ccccc2)cc1)Cc1ccc2c(c1)CCO2.O=C(O)C(F)(F)F | 1500 µg/mL | –
CN(C/C=C/c1ccc(C(F)(F)F)cc1)Cc1ccc2c(c1)CCCC2.Cl | 700 µg/mL | –
CN(C/C=C/c1ccc(-c2ccccc2)cc1)Cc1ccc2c(c1)CCO2.O=C(O)/C=C\C(=O)O | 1200 µg/mL | –
CCOc1ccc(/C=C/CN(C)Cc2ccc3c(c2)CCO3)cc1.Cl | 11600 µg/mL | –
CN(C/C=C/c1ccc(Cl)cc1)Cc1ccc2c(c1)CCCCC2.Cl | 1200 µg/mL | –
CN(C/C=C/c1ccc(Br)cc1)Cc1ccc2c(c1)CCCCC2.Cl | 600 µg/mL | –
CN(C/C=C/c1ccc(C(F)(F)F)cc1)Cc1ccc2c(c1)CCCCC2.Cl | 2600 µg/mL | –
